Results reported in ChEMBL document CHEMBL4811317, “Inhibitory activities of anthraquinone and xanthone derivatives against transthyretin amyloidogenesis” (Bioorg Med Chem, 2021).
In brackets after ≈: the same amount, converted by molar mass. Activity calls are given as the source filed them. The calls are words filed in the database; no cut-off is given here.

Key:
Transthyretin = Transthyretin (Homo sapiens, UniProt P02766, V50M); assay: Inhibition of acid-mediated aggregation of TTR V30M mutant (unknown origin) expressed in Escherichia coli pretreated for 30 mins at pH 7 followed by protein dilution in acetate buffer and further incubated for 96 hrs at pH 4.6 by thioflavin-T fluorescence assay
[1] = Cmax in Sprague-Dawley rat at 1 mg/kg, iv measured up to 8 hrs by LC-MS/MS analysis; format: ADME, organism-based; parameters: route intravenous, dose 1 mg/kg, time <=8; conditions: in vivo
Summary of the method: (§1)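 Male Sprague Dawley rats (7 weeks old, n = 2) given compound in 10% DMSO/0.1 M phosphate pH 8.5, i.v. or p.o. Caudal-vein blood at 5 min (i.v.), 15, 30 min, 1, 2, 4, 8 h; plasma precipitated with acetonitrile/IS, LC-MS/MS. Non-compartmental analysis; bioavailability = AUC∞(p.o.)/AUC∞(i.v.).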

[2] = Elimination half life in Sprague-Dawley rat at 1 mg/kg, iv measured up to 8 hrs by LC-MS/MS analysis; format: ADME, organism-based; conditions: in vivo, read-out: beta t1/2 (converted); summary of the method: as §1
[3] = Permeability of the compound at 10 uM measured after 4 hrs by PAMPA based LC-MS analysis; format: ADME; conditions: read-out: permeability
Summary of the method: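 PAMPA on pre-coated plates: donor 10 μM compound in 5% DMSO/0.1 M phosphate pH 6.4, acceptor 5% DMSO/0.1 M phosphate pH 7.4; 4 h at 37 °C without agitation. Donor, acceptor and initial donor solutions quantified by LC-MS/MS; recovery above 90%. Antipyrine, metoprolol, sulfasalazine as references. At least two technical replicates.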

[4] = Tmax in Sprague-Dawley rat at 1 mg/kg, po measured up to 8 hrs by LC-MS/MS analysis; format: ADME, organism-based; conditions: in vivo; summary of the method: as §1
[5] = Protein binding in Sprague-Dawley rat plasma assessed as unbound fraction at 1 uM measured after 4 hrs by equilibrium dialysis assay; format: ADME, cell-free
Summary of the method: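 Rat plasma spiked at 1 μM, equilibrium dialysis (8K MWCO) against 0.1 M phosphate pH 7.4 for 4 h at 37 °C, 1000 rpm. Unbound fraction = buffer/plasma concentration ratio. At least two technical replicates.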

[6] = Elimination half life in Sprague-Dawley rat at 1 mg/kg, po measured up to 8 hrs by LC-MS/MS analysis; format: ADME, organism-based; conditions: in vivo, read-out: beta t1/2 (converted); summary of the method: as §1
[7] = target: Transthyretin (Homo sapiens) (UniProt P02766); assay: Binding affinity to TTR V30M mutant (unknown origin) expressed in Escherichia coli by isothermal titration calorimetry
[8] = Metabolic stability in Sprague-Dawley rat liver microsomes assessed as residual rate at 1 uM measured after 30 mins by LC-MS/MS analysis; format: ADME, Microsome; conditions: read-out: Stabilty
[9] = AUC infinity in Sprague-Dawley rat at 1 mg/kg, iv measured up to 8 hrs by LC-MS/MS analysis; format: ADME, organism-based; parameters: route intravenous, dose 1 mg/kg, time <=8; conditions: in vivo
[10] = Intrinsic clearance in Sprague-Dawley rat liver microsomes at 1 uM preincubated for 5 mins followed by NADPH addition and measured after 30 mins by LC-MS/MS analysis; format: ADME, Microsome; conditions: time 35 min, read-out: CLH
Summary of the method: (§2)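 Rat liver microsomes 0.2 mg/mL with 1 μM compound, 1 mM EDTA, 0.1 M phosphate pH 7.4; 5 min preincubation, then 1 mM NADPH (final) added, 30 min at 37 °C, 60 rpm. Quenched in cold acetonitrile/internal standard, supernatant by LC-MS/MS against time zero. CLint scaled with 44.8 mg protein/g liver, 40.0 g liver/kg. At least two technical replicates.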

[11] = AUC infinity in Sprague-Dawley rat at 1 mg/kg, po measured up to 8 hrs by LC-MS/MS analysis; format: ADME, organism-based; parameters: route oral, dose 1 mg/kg, time <=8; conditions: in vivo
[12] = Total clearance in Sprague-Dawley rat at 1 mg/kg, iv measured up to 8 hrs by LC-MS/MS analysis; format: ADME, organism-based; conditions: in vivo; summary of the method: as §1
[13] = Bioavailability in Sprague-Dawley rat at 1 mg/kg, iv measured up to 8 hrs by LC-MS/MS analysis; format: ADME, organism-based; conditions: in vivo; summary of the method: as §1
[14] = Volume of distribution at steady state in Sprague-Dawley rat at 1 mg/kg, iv measured up to 8 hrs by LC-MS/MS analysis; format: ADME, organism-based; conditions: in vivo, read-out: Vdss; summary of the method: as §1
[15] = Metabolic stability in Sprague-Dawley rat liver microsomes assessed as residual rate at 1 uM preincubated for 5 mins followed by NADPH addition and measured after 30 mins by LC-MS/MS analysis; format: ADME, Microsome; conditions: time 35 min, read-out: Stabilty; summary of the method: as §2
[16] = Aqueous solubility of the compound in pH 1.2 JP1 fluid measured after 4 hrs ny HPLC-UV analysis; format: physicochemical
Summary of the method: (§3)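 Test compound diluted from 10 mM DMSO stock 2:165 into JP 1st fluid (pH 1.2) or JP 2nd fluid (pH 6.8); mixed 4 h at 37 °C with rotation at 1000 rpm, then filtered through 0.45 μm PVDF by centrifugation. At least two technical replicates.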

[17] = Aqueous solubility of the compound in pH 6.8 JP2 fluid measured after 4 hrs by HPLC-UV analysis; format: physicochemical; summary of the method: as §3
[18] = Cmax in Sprague-Dawley rat at 1 mg/kg, po measured up to 8 hrs by LC-MS/MS analysis; format: ADME, organism-based; parameters: route oral, dose 1 mg/kg, time <=8; conditions: in vivo; summary of the method: as §1

Compound	IC50 (Transthyretin) [µM]	also measured
Cc1cc(C(=O)O)c2c(c1)C(=O)c1ccccc1C2=O	45	–
CC(=O)Oc1cccc2c1C(=O)c1c(OC(C)=O)cc(C(=O)O)cc1C2=O [DIACEREIN]	5.4	–
O=C1c2ccccc2C(=O)c2c1ccc(O)c2O [ATHRAQUINONES A]	> 100	–
COc1cc(O)c2c(c1)C(=O)c1cc(C)cc(O)c1C2=O [PHYSCION]	> 100	–
Oc1ccc(O)c2c(O)c3ccccc3c(O)c12	> 100	–
O=C(O)c1cc(Cl)c2oc3ccccc3c(=O)c2c1	6.7	Cmax [1]: 8650 ng/mL; half-life [2]: 1.7 h; Papp at 4 h, 10 µM [3]: 17 ×10⁻⁶ cm/s; Tmax [4]: 2 h; fraction unbound at 4 h, 1 µM [5]: 0.017; half-life [6]: 5 h; Activity [7]: Active; remaining at 0.5 h, 1 µM [8]: 88%; AUC(0-inf) [9]: 13200 ng·h/mL; CLint scaled at 1 µM [10]: 37.9 mL/min/kg; AUC(0-inf) [11]: 9190 ng·h/mL; clearance [12]: 1.27 mL/min/kg; bioavailability [13]: 69.8%; Vd [14]: 0.164 L/kg; remaining at 0.5 h, 1 µM [15]: 88%; solubility at 4 h [16]: 2.9 µM (≈ 0.797 µg/mL); solubility at 4 h [17]: > 100 µM; Cmax [18]: 1120 ng/mL
O=C1c2ccccc2C(=O)c2c(O)ccc(O)c21 [QUINIZARIN]	> 100	–
O=C(O)c1ccc2oc3ccc(Cl)cc3c(=O)c2c1	12	–
O=C(O)c1ccc2c(c1)C(=O)c1cccc(O)c1C2=O	50	–
COc1cccc2c1C(=O)c1c(O)c3c(c(O)c1C2=O)C[C@@](O)(C(C)=O)C[C@@H]3O[C@H]1C[C@H](N)[C@H](O)[C@H](C)O1 [DAUNORUBICIN]	> 100	–
Cc1cc(C(=O)O)cc2c1C(=O)c1ccccc1C2=O	13	–
Cc1ccc2oc3ccccc3c(=O)c2c1	> 100	–
O=C(O)c1cc(C(=O)O)c2c(c1)C(=O)c1ccccc1C2=O	> 100	–
O=C1c2ccc(O)c(O)c2C(=O)c2c(O)ccc(O)c21 [QUINALIZARIN]	> 100	–
Cc1cc(O)c2c(c1)C(=O)c1cc(O)cc(O)c1C2=O [EMODIN]	> 100	–
O=C(O)c1cc(Cl)c2c(c1)C(=O)c1ccccc1C2=O	12	–
CCOc1cccc2c1C(=O)c1ccc(C(=O)O)cc1C2=O	22	–
O=C(O)c1ccc2oc3cc(Cl)ccc3c(=O)c2c1	> 100	–
O=C(O)c1ccc2c(=O)c3cc(Cl)ccc3oc2c1	10	–
O=C1c2cccc(O)c2C(=O)c2cccc(O)c21 [ANTHRARUFIN]	> 100	–
O=C1c2cccc(O)c2C(=O)c2c(O)cc(CO)cc21 [ALOE-EMODIN]	> 100	–
O=C1c2ccc(O)cc2C(=O)c2c1ccc(O)c2O	12	–

Compound	IC50 (Transthyretin) [µM]	also measured
O=C(O)c1ccc2c(c1)C(=O)c1c(Cl)c(Cl)c(Cl)c(Cl)c1C2=O	21	–
O=C1c2ccccc2C(=O)c2c(O)c(O)cc(O)c21 [PURPURIN]	12	–
Nc1ccc(O)c2c1C(=O)c1c(O)c(S(=O)(=O)O)cc(N)c1C2=O	> 100	–
CC(C)=CCc1c(O)cc2oc3cc(O)c(O)c(CC=C(C)C)c3c(=O)c2c1O	10	–
O=C(O)c1ccc2oc3c(Cl)cccc3c(=O)c2c1	13	–
CC(=O)Oc1cccc2c1C(=O)c1ccc(C(=O)O)cc1C2=O	10	–
O=C1c2cccc(O)c2C(=O)c2c(O)cccc21 [DANTHRON]	> 100	–
Cc1ccc2c(=O)c3ccccc3oc2c1	> 100	–
O=C(O)c1ccc2c(=O)c3ccc(Cl)cc3oc2c1	13	–
Cc1cc(O)c2c(c1)C(=O)c1cccc(O)c1C2=O [CHRYSOPHANOL]	> 100	–
Cc1cc(C(=O)O)cc2c(=O)c3ccccc3oc12	6.5	Cmax [1]: 19200 ng/mL; half-life [2]: 2.4 h; Papp at 4 h, 10 µM [3]: 18 ×10⁻⁶ cm/s; Tmax [4]: 0.25 h; fraction unbound at 4 h, 1 µM [5]: 0.0073; half-life [6]: 4.4 h; Activity [7]: Active; remaining at 0.5 h, 1 µM [8]: 88%; AUC(0-inf) [9]: 7520 ng·h/mL; CLint scaled at 1 µM [10]: 35.7 mL/min/kg; AUC(0-inf) [11]: 2620 ng·h/mL; clearance [12]: 2.22 mL/min/kg; bioavailability [13]: 34.9%; Vd [14]: 0.148 L/kg; remaining at 0.5 h, 1 µM [15]: 88%; solubility at 4 h [16]: 2 µM (≈ 0.508 µg/mL); solubility at 4 h [17]: > 100 µM; Cmax [18]: 476 ng/mL
O=C(O)c1ccc2oc3ccccc3c(=O)c2c1	22	–
O=C(O)c1cc(F)c2c(c1)C(=O)c1ccccc1C2=O	24	–
O=C(O)c1cc(O)c2c(c1)C(=O)c1cccc(O)c1C2=O [RHEIN]	12	–
O=C(O)c1cc(Cl)c2oc3c(Cl)cccc3c(=O)c2c1	9.1	–
Nc1c(O)c(S(=O)(=O)O)c(O)c2c1C(=O)c1ccccc1C2=O	11	–
O=C(O)c1ccc2c(c1)C(=O)c1ccccc1C2=O	28	–
O=C(O)c1ccc2c(=O)c3ccccc3oc2c1	19	–
O=C(O)c1ccc2c(=O)c3cccc(Cl)c3oc2c1	7.7	–
O=C(O)c1ccc2oc3cccc(Cl)c3c(=O)c2c1	13	–
O=C(O)c1ccc2c(=O)c3c(Cl)cccc3oc2c1	10	–
